Compound activity deposited in PubChem by several laboratories.
PKA-R1A activ: activates the PKA-R1A holoenzyme complex | hit rate 0.083% among 340,000 | P00514+P68181 | PKA-R1A dissociation, Cy5-IP20 fluorescence polarization; scaled: DMSO 0%, 113 µM cGMP 100% | activation, % at 11.4 µM;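 active = percent activation above the mean of all tested compounds plus 3 SD, cut at about 19% in these data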;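 note: higher means more PKAc released from R1A so a rise in polarization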
dFosB act: activators of mouse delta FosB homodimer; purified delta FosB, TAMRA-CDK5 oligo fluorescence polarization; percent of positive-control signal above neutral wells; activation, % at 25 µM; hit rate 0.99% among 340,000; P13346;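 active = mean activation above about 17%, with every replicate also reaching it, limit read from the data, passing the limit was not always enough; inconclusive = only one of the two conditions met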
PKA-R2B act: PKA-R2B complex activation; PKA-R2B holoenzyme dissociation, Cy5-IP20 fluorescence polarization; R2B truncated from residue 108, S112A mutant; 0% DMSO only, 100% 113 µM cGMP; activation, % at 11.4 µM; hit rate 0.079% among 340,000; AID 504700;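 active = activation above a cutoff set at the mean over all compounds plus 3 SD, cut at about 18% in these data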;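 note: higher means more holoenzyme dissociation and a rise in polarization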
Target sequence (P31323 whole entry, looked up, other chains not shown, the tested form may be a part): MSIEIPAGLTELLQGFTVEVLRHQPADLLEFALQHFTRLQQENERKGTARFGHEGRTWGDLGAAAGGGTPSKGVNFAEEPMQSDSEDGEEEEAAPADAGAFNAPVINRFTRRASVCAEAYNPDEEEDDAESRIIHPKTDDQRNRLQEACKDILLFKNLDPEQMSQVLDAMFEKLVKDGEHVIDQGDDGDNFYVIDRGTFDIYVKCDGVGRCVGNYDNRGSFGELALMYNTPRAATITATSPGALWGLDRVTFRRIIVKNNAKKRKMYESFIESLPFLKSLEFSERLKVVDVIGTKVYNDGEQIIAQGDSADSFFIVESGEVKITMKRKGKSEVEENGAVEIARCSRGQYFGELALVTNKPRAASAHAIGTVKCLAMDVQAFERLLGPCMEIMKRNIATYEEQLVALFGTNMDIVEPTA
SR-BI DiI-HDL act: enhances SR-BI lipid uptake from DiI-HDL; CHO ldlA[mSR-BI] cells, DiI-HDL uptake fluorescence, 3 h; 100 = double the neutral-control signal; activation, % at 12.5 µM; hit rate 0.096% among 320,000;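 active = mean replicate activation of at least 60% and every replicate at or above 60%; inconclusive = mean or all-replicate condition met, but not both; inactive = mean below 60% and not all replicates reaching 60%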;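 note: 0% = median plate neutral-control signal and 100% = twice that signal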
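system = CHO ldlA[mSR-BI] cells, LDL receptor-null, SR-BI overexpressing | medium = Ham's F12 with 0.5% BSA, HEPES 25 mM, pH 7.4 | probe or stimulus = DiI-HDL 10 µg/mL | compound dosing = single-point compound dose | incubation = compound exposure 3 h, 37 °C | technique = DiI fluorescence, bottom read | read-out = cell-associated DiI fluorescence as measure of HDL uptake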
SR-BI DiI inh: inhibitors of mouse SR-BI mediated HDL lipid uptake. ldlA[mSR-BI] CHO cells, DiI-HDL uptake fluorescence, 3 h. inhibition, % at 12.5 µM. hit rate 0.96% among 320,000;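 active = mean replicate inhibition of at least 70% and a set share of replicates each scoring 70 or more; inconclusive = meets just one of the two criteria; inactive = fails both criteria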;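 note: 0% = median of neutral control wells and 100% = median of positive control wells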
CDK5 p35 inh: blocks human CDK5/p35 kinase activity. Q00535+Q15078. Recombinant CDK5/p35, ADP-Glo luminescence, 60 min. inhibition, % at 10 µM. hit rate 0.01% among 330,000. AID 488839;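 active = highest replicate inhibition of at least 50% and at least 75% of replicates reaching 50%; inconclusive = only one of the two criteria met; inactive = both criteria failed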;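 note: plate controls were DMSO neutral control for no effect and GW8510 at 10 µM for full effect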
* = called active by the depositor; ? = inconclusive; . = no result shown. Sampled rows, rich in hits. Any-hit rate of the full collection: about 2.1%.

SMILES	PKA-R1A activ	dFosB act	PKA-R2B act	SR-BI DiI-HDL act	SR-BI DiI inh	CDK5 p35 inh
CCN1/C(=C2\OC(=S)N(C)C2=O)Sc2ccccc21	-3.2	1.8	1.1	-1.5	1.5	1.4
COc1ccc(-c2csc(NC(=O)C3CSC4(C)CCC(=O)N34)n2)cc1OC (stereo not drawn)	-12.3	-1.0	-4.2	-28.0	28.0	-1.2
Cc1ccc(S(=O)(=O)Cn2nnnc2C(CC(C)C)N2CCN(C3CCCC3)CC2)cc1 (stereo not drawn)	7.2	-1.5	7.2	11.1	-11.1	-0.3
CCCOC(=O)c1c(-c2ccc(OC)cc2)oc2ccc(-c3ccc(OC)nc3)cc12	-0.4	0.8	0.3	-72.8	72.8*	0.0
CCOc1ccccc1/C=N/NC(=O)c1c(C)nc2ccc(Br)cn12	-9.4	-2.8	7.6	-65.9	65.9	1.2
O=C(Nc1ccc2c(c1)CN(Cc1ccc(CO)o1)CC2)c1ccc(C(F)(F)F)cc1	-1.3	-8.8	-4.5	-54.4	54.4	1.0
CC(C)n1cc(/C=C2\NC(=O)N(c3cccc(Cl)c3)C2=O)c2ccccc21	11.1	-3.0	7.9	-97.8	97.8*	1.4
CC(C)c1nc(SCC(=O)Nc2c[nH]c(=O)[nH]c2=O)c2cnn(-c3ccccc3)c2n1	-2.6	153.2*	3.1	-22.6	22.6	0.3
CCOc1ccc(-c2nnn(CC(=O)NCc3ccc(OC)cc3)n2)cc1OCC	1.6	29.0*	6.3	-28.2	28.2	1.1
COc1cccc(/C=N\NC(=O)c2ccc(Cn3cc(Br)c([N+](=O)[O-])n3)o2)c1O	-2.3	23.6*	-1.7	-101.0	101.0*	-0.1
Cc1ccc(C(=O)Nc2nc3ccc(S(C)(=O)=O)cc3s2)s1	-3.0	-8.8	-3.2	-24.4	24.4	-1.2
COCCNC(=O)C[C@H]1C[C@H]2c3cc(NS(=O)(=O)c4ccc(F)cc4)ccc3O[C@H]2[C@H](CO)O1	-1.2	.	-8.8	.	.	.
CC(OC(=O)CSc1ccc(F)cc1)C(=O)NC1(C#N)CCCCC1 (stereo not drawn)	-1.6	-0.7	-1.5	19.8	-19.8	-0.4
O=C(CCc1ccccc1)NNC(=O)c1cc(Cl)ccc1O	3.0	3.7	0.0	-115.4	115.4*	-1.2
CCOc1ccccc1/C=N/NC(=O)c1cccc(S(=O)(=O)N(CC)CC)c1	-5.7	-6.0	-11.7	-77.1	77.1*	-8.1
COc1ccccc1NS(=O)(=O)c1ccc(N/N=C/c2c(C)nn(-c3ccccc3)c2N2CCCC2)c([N+](=O)[O-])c1	2.6	9.8	0.3	-90.2	90.2*	1.6
CC(C)n1cc(/C=C2/NC(=O)N(c3cccc(Cl)c3)C2=O)c2ccccc21	-11.5	-2.6	8.9	-65.9	65.9	-1.7
Cc1ccc(S(=O)(=O)N2CCOCC2)cc1C(=O)NCC1CCCCC1	8.7	-21.2	-1.0	-2.3	2.3	0.0
CCOc1ccc(NC(=O)/C(C#N)=C/c2ccc(N3CCCC3)c(C)c2)cc1	-5.2	-6.5	2.1	-95.6	95.6*	0.6
COc1ccc(OC)c(NC(=O)CCCNC(=O)Cn2cnc3sc(C)c(C)c3c2=O)c1	2.2	-8.6	-2.2	-77.3	77.3*	-0.2
CCc1ccc2nc(N(CCN(C)C)C(=O)c3ccc4ccccc4c3)sc2c1	-8.2	21.7*	4.6	-7.2	7.2	0.5
COC(=O)c1cc(C(=O)N2CCN(C(=O)c3ccco3)CC2)cc([N+](=O)[O-])c1	-1.6	-3.1	-3.5	13.6	-13.6	3.5
COc1cc2nc(Nc3ccc(F)cc3)nc(N)c2cc1OC	-1.9	20.8*	-0.3	19.0	-19.1	1.6
O=C(NNC(=O)C1CCN(S(=O)(=O)c2ccccc2C(F)(F)F)CC1)c1ccccc1O	8.7	-1.9	8.0	-100.1	100.1*	0.5
O=C(O)c1cc(Cl)c(Cl)cc1C(=O)NCc1ccco1	7.7	3.1	4.8	-2.0	2.0	-0.1
SMILES	PKA-R1A activ	dFosB act	PKA-R2B act	SR-BI DiI-HDL act	SR-BI DiI inh	CDK5 p35 inh
COc1ccc(C(=O)NC(C)Cc2c[nH]c3ccccc23)cc1 (stereo not drawn)	2.3	.	3.2	.	.	.
O=C(Nc1ccc(COc2ccccc2)cc1)Nc1cccc(C(=O)O)c1	-6.4	-6.1	2.5	30.1	-30.1	-0.7
O=C1CCC/C(=N/Nc2ccc(Cl)cc2)C1	-5.7	-14.1	-2.6	-79.6	79.6*	0.7
Cn1c(=O)c2c(nc(Cl)n2CC(=O)NC2(C#N)CCCCC2)n(C)c1=O	-5.6	5.6	-8.8	3.5	-3.5	1.4
CCCC(=O)Nc1sc(C)c(C)c1C(=O)Nc1cccc(C)c1	-5.0	-3.4	-4.7	-71.5	71.5*	-1.6
CC1CCc2nc(NC(=O)c3cc(C(C)(C)C)nn3C)sc2C1 (stereo not drawn)	-3.3	-5.6	0.0	.	.	4.2
COc1ccc(-c2sc3ccc(N4CCOCC4)cc3c2C#Cc2ccsc2)cc1	-2.3	-4.8	4.9	-90.1	90.1*	-2.9
COc1cc(C)c(Cl)cc1S(=O)(=O)NCc1ccccn1	-8.5	0.5	14.0	0.6	-0.6	0.7
CC(=O)Nc1ccc(NC(=O)C(C)OC(=O)/C(C#N)=C/c2ccc(N(C)C)cc2)cc1 (stereo not drawn)	8.1	36.3*	2.5	-20.1	20.1	1.8
O=[N+]([O-])c1ccc(O)c(/C=N/NC2=NS(=O)(=O)c3ccccc32)c1	-12.8	3.6	2.5	-87.7	87.7*	-1.1
COc1ccc(-c2sc(NC(=O)c3ccc(C)cc3)nc2-c2ccc([N+](=O)[O-])cc2)cc1	5.8	3.8	-2.2	-90.5	90.5*	2.0
COc1cc(/C=N/NC(=O)c2cccs2)ccc1OCc1ccccc1	-1.6	6.4	10.8	-42.7	42.7	0.8
COc1ccc(S(=O)(=O)N(C)C2CCN(C)CC2)cc1	-9.4	3.3	-5.1	262.8*	-262.8	-0.1
Cc1ccc2[nH]c(C(=O)N3CCOCC3)cc2c1	3.5	-10.6	-5.4	18.1	-18.1	-2.6
NNC(=O)c1cc2c(N3CCC(Cc4ccccc4)CC3)ncnc2s1	-2.4	-8.3	-18.9	-79.9	79.9*	0.7
Cc1ccc(-c2nnc(NCc3nc4ccccc4[nH]3)c3ccccc23)cc1S(=O)(=O)N(C)C	-2.2	?	-1.0	-43.4	43.4	0.1
Cc1occc1C(=O)N/N=C/C1=C(N2CCOCC2)C(=C/c2ccc(Cl)cc2Cl)/CC1	-0.5	-6.1	-2.9	-86.4	86.4*	0.2
Nc1ncnc2c1ncn2C1O[C@H](CO)[C@@H](O)[C@@H]1O (stereo partly drawn)	0.7	-6.2	3.4	21.3	-21.3	1.5
Cc1ccnc(NCc2cc(Cl)cc(Cl)c2O)c1	-1.9	.	-3.4	.	.	.
O=C(Nc1ccc(S(=O)(=O)NC2=NCCCCC2)cc1)c1cccc(OC(F)F)c1	-4.4	.	-14.6	.	.	.
COc1ccccc1/C=C/C(=O)Nc1cccc(C(C)=O)c1	-5.0	-22.2	-3.2	-75.9	75.9*	-4.1
